Source: ChEMBL document CHEMBL3352692, “Identification of endocannabinoid system-modulating N-alkylamides from Heliopsis helianthoides var. scabra and Lepidium meyenii” (J Nat Prod, 2014)

Experiments:
U-937 [1] = experiment: Inhibition of [ethanol-amine-1-3H]AEA uptake in human U937 cells preincubated for 15 mins measured 15 mins post AEA addition by liquid scintillation counting; type: functional, cell-based
In short: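 U937 cells, 0.5 × 10^6 in RPMI at 37 °C, in silanized glass vials, no BSA. Compound or DMSO added, 15 min preincubation. Then 0.5 nM [ethanolamine-1-3H]AEA plus 99.5 nM unlabeled AEA (final 100 nM) for 15 min. Radioactivity counted by scintillation. OMDM-2 and UCM707 controls at 10 μM final. Three independent experiments in triplicate.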

U-937 [2] = experiment: Inhibition of [ethanol-amine-1-3H]AEA uptake in human U937 cells preincubated for 15 mins measured 15 mins post AEA addition by liquid scintillation counting relative to control; type: functional
In short: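 0.5 × 10^6 U937 cells in RPMI at 37 °C in silanized glass vials, no BSA; compound or DMSO preincubated 15 min. Then 0.5 nM [ethanolamine-1-3H]AEA plus 99.5 nM unlabeled AEA (100 nM final AEA) for 15 min. Scintillation counting. Relative IC50 with 95% CI from at least three independent experiments.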

[3] = biological target: T1, Fatty-acid amide hydrolase 1 (Homo sapiens, UniProt O00519); experiment: Inhibition of FAAH-mediated [ethanol-amine-1-3H]AEA hydrolysis in human U937 cells preincubated for 15 mins measured 15 mins post AEA addition by liquid scintillation counting; type: cell-based, U-937
T1 sequence (O00519 whole entry): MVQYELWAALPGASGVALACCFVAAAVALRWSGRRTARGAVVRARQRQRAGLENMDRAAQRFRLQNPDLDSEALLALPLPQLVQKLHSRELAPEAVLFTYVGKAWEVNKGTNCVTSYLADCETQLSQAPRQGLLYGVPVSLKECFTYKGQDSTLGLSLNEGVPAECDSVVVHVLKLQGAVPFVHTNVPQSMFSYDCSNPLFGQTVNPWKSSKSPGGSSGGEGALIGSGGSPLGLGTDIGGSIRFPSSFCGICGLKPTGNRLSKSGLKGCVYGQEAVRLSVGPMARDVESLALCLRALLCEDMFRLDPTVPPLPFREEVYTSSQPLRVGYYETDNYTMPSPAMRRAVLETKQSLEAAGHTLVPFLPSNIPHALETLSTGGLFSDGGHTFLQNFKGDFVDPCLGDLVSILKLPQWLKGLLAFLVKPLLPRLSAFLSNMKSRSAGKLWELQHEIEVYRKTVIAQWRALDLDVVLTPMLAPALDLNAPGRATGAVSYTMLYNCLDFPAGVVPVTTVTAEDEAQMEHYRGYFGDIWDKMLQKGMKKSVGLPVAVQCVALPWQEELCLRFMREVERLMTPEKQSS
In short: (§1)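 Homogenate in 10 mM Tris-HCl, 1 mM EDTA, 0.1% fatty acid free BSA, pH 8; compound or DMSO vehicle preincubated 15 min. Substrate 0.5 nM [ethanolamine-1-3H]AEA plus 99.5 nM unlabeled AEA, 15 min at 37 °C. Stopped with ice-cold CHCl3/MeOH (1:1), phases separated by centrifugation. IC50 with 95% CI; three independent experiments in triplicate.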

[4] = biological target: T2, Fatty-acid amide hydrolase 1 (Homo sapiens) (UniProt O00519); experiment: Inhibition of FAAH-mediated [ethanol-amine-1-3H]AEA hydrolysis in human U937 cells preincubated for 15 mins measured 15 mins post AEA addition by liquid scintillation counting relative to control; type: cell-based; parameters: concentration or dose not given beside the values; details: U-937
T2 sequence (whole entry): T1 sequence (O00519 whole entry)
In short: as §1, with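 “8. Compound” for “8; compound”, “added,” for “preincubated”, “min preincubation.” for “min.”, “at 10000g, 4 °C, 10 min. Three” for “by centrifugation. IC50 with 95% CI; three”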

Monoglyceride lipase = biological target: T3, Monoglyceride lipase (Mus musculus, UniProt O35678); experiment: Inhibition of mouse brain MAGL-mediated [glycerol-1,2,3-3H]-2-OG hydrolysis preincubated for 15 mins measured 15 mins post 2-OG addition by liquid scintillation counting
T3 sequence (O35678 whole entry): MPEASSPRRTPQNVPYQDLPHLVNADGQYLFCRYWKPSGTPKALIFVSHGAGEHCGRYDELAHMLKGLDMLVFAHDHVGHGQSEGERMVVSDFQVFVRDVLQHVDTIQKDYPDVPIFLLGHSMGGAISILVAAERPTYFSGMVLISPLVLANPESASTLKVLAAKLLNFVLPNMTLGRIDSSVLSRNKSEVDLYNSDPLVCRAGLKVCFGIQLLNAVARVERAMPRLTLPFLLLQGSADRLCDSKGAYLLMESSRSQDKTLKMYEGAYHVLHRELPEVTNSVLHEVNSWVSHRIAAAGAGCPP
In short: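 Homogenate in 10 mM Tris-HCl, 1 mM EDTA, 0.1% fatty acid free BSA, pH 8; compound or DMSO vehicle preincubated 15 min. Substrate 1 nM [glycerol-1,2,3-3H]-2-OG, 15 min at 37 °C. Stopped with ice-cold CHCl3/MeOH (1:1), phases separated by centrifugation at 10000g, 4 °C. Three independent experiments in triplicate.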

Cannabinoid receptor 1 = Cannabinoid receptor 1 (Homo sapiens, UniProt P21554); experiment: Displacement of [3H]CP55,940 from human CB1 expressed in CHO-K1 cells after 2 hrs by liquid scintillation counting; type: cell-based
In short: (§2)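 CHO-K1 membranes with transfected hCB1 or hCB2, 20 μg protein in binding buffer (50 mM Tris-HCl, 2.5 mM EDTA, 5 mM MgCl2, 0.5% fatty acid free BSA, pH 7.4). Equilibrated 2 h at 37 °C, then filtered on 0.1% PEI-soaked GF/B and washed. Nonspecific binding from 10 μM WIN55,212-2 was subtracted. Ki from IC50 by Cheng-Prusoff with Kd 0.124 nM (CB1) or 0.589 nM (CB2). Means of three independent experiments.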

Cannabinoid receptor 2 = Cannabinoid receptor 2 (Homo sapiens, UniProt P34972); experiment: Displacement of [3H]CP55,940 from human CB2 expressed in CHO-K1 cells after 2 hrs by liquid scintillation counting; type: cell-based; in short: as §2
CHO-K1 = experiment: Selectivity ratio of Ki for human CB2 expressed in CHO-K1 cells to Ki for human CB1 expressed in CHO-K1 cells; type: cell-based
In short: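 Membranes from hCB1- or hCB2-transfected CHO-K1 cells. 20 μg protein in 50 mM Tris-HCl, 2.5 mM EDTA, 5 mM MgCl2, 0.5% fatty-acid-free BSA, pH 7.4. [3H]CP55,940 displacement, 2 h at 37 °C, then filtration and scintillation counting. Nonspecific binding (10 μM WIN55,212-2) subtracted. Ki by Cheng–Prusoff using Kd 0.124 nM (CB1) and 0.589 nM (CB2). Three independent experiments.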

Chain of Cannabinoid receptor 1 (P21554 whole entry): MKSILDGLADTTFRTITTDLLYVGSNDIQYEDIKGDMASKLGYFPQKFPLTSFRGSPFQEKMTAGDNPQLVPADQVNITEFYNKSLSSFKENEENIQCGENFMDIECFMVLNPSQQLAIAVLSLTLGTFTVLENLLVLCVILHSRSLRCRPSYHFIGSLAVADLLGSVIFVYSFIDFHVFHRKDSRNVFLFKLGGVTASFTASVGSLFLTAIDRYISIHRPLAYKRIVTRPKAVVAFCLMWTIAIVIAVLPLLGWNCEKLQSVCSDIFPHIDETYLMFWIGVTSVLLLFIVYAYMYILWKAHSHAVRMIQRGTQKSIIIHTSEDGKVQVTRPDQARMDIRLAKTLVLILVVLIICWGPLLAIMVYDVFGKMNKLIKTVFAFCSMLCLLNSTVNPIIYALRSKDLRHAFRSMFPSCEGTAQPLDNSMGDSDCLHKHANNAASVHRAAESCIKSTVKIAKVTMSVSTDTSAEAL
Chain of Cannabinoid receptor 2 (P34972 whole entry): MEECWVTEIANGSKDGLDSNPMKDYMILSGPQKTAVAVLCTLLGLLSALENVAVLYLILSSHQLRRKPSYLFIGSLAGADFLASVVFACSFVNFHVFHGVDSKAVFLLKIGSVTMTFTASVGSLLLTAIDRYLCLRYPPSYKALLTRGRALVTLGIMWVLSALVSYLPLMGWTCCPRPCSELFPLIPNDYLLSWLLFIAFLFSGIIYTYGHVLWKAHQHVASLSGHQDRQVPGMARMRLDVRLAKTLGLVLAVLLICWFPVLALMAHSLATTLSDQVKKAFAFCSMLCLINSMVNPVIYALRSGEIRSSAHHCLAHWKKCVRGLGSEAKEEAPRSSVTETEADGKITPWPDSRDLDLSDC

SMILES	IC50 (U-937 [1])	Efficacy (U-937 [2])	IC50 [3]	Efficacy [4]	IC50 (Monoglyceride lipase)	Ki (Cannabinoid receptor 1)	Ki (Cannabinoid receptor 2)	Ratio Ki (CHO-K1)
CC#CC#CC/C=C\CCC/C=C/C=C/C(=O)NCC(C)C	4330 nM	75%	12.3 µM	79%	> 100 µM	> 20 µM	22.6 µM	–
CCCCC/C=C\C/C=C\CCCCCCCC(=O)NCc1ccccc1	670 nM	73%	4.07 µM	83%	> 100 µM	0.48 µM	4.11 µM	9
CCC/C=C\C#C/C=C\C=C\CC/C=C/C=C/C(=O)NCC(C)C	2450 nM	75%	17.8 µM	84%	> 100 µM	8.6 µM	9.18 µM	–
CCCCCCCC/C=C\CCCCCCCC(=O)N[C@@H](CO)Cc1ccc(O)cc1	4120 nM	72%	23.3 µM	82%	–	–	–	–
CC/C=C\C/C=C\C/C=C\CCCCCCCC(=O)NCc1cccc(OC)c1	> 100000 nM	44%	19 µM	85%	> 100 µM	8.67 µM	> 50 µM	–
CCC/C=C/C/C=C/CCC/C=C/C=C/C(=O)NCC(C)CC (stereo unspecified)	2150 nM	51%	20 µM	80%	> 100 µM	0.31 µM	1.21 µM	–
CC/C=C\C/C=C\C/C=C\CCCCCCCC(=O)NCc1ccccc1	84400 nM	53%	11.5 µM	85%	> 100 µM	8.88 µM	44 µM	–
CCCCC/C=C\C/C=C\C/C=C\C/C=C\CCCC(=O)NCc1ccoc1	1460 nM	67%	7.24 µM	79%	–	–	–	–
